Rows were chosen to be rich in hits. Some 2.7% of all compounds tested hit in one or more screens of this group.
CHO parental Ca: counter-screen: ATP calcium response change in parental CHO cells | parental CHO-K1, ATP-induced calcium, Fluo-8 fluorescence | inhibition, % at 5.6 µM | hit rate 0.63% among 330,000;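 active means inhibition above that plate's mean sample inhibition plus 3 SD, cut at about 26% in these data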;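 further: 0% = ATP-challenged DMSO wells and 100% = DMSO wells without ATP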
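Test system: untransfected parental CHO cell line; also added: ATP stimulus; dosing: 5.6 µM, single dose; signal: calcium-sensitive Fluo-8 fluorescence; measure: percent inhibition of ATP-evoked calcium rise, normalized to controls; benchmarks: low control ATP plus DMSO, high control DMSO only; replication: one well per compound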
OX1R antag-1: human HCRTR1 antagonism; O43613; CHO/OX1R cells, Fluo-8 calcium fluorescence, orexin A; inhibition, % at 5 µM; hit rate 0.43% among 330,000; AID 434989;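 active means inhibition above its plate's threshold, mean inhibition of all tested compounds on the plate plus 3 SD, cut at about 37% in these data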;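 further: 0% = orexin A challenge wells and 100% = SB-334867-A antagonist wells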
Target sequence (O43613 whole entry, looked up): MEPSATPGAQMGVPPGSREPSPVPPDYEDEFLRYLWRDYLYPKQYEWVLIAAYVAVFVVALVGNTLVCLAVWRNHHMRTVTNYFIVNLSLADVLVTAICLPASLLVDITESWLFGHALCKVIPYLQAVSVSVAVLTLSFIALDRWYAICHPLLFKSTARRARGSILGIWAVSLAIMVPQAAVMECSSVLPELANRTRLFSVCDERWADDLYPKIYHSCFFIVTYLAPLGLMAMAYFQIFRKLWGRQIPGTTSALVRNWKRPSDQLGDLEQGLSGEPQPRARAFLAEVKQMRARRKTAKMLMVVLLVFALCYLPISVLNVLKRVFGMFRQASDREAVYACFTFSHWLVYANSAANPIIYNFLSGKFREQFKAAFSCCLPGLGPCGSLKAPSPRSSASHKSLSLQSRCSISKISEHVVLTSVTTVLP
OX1R antag-2: antagonists of human orexin 1 receptor (OX1R) | hit rate 1.8% among 330,000 | O43613 | inhibition, % at 6.6 µM | AID 485270 | OX1R-expressing cells, FRET antagonist read-out; in the data active means inhibition mostly above about 38%, no sharp cut-off; inactive means mostly below about 40%;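 further: 0% = agonist challenge alone and 100% = reference antagonist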
OXTR agonist: human OXTR agonism; P30559; CHO-OTR cells, Fluo-8 calcium fluorescence; normalized: DMSO 0%, oxytocin 100%; activation, % at 3 µM; hit rate 0.32% among 320,000; AID 2435;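 active means activation above the mean of all tested compounds plus 3 SD, cutoff set per screening run, cut at about 20% in these data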;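 further: peak over basal fluorescence ratio from a 100 s FLIPR kinetic read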
OXTR potentiate: potentiates the human oxytocin receptor response. CHO-OTR cells, Fluo-8 calcium fluorescence, potentiator mode; 0% = oxytocin EC15, 100% = EC100. hit rate 0.061% among 320,000. activation, % at 3 µM;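 active means activation above that plate's cutoff, the mean activation of tested compounds plus 3 SD, cut at about 6.6% in these data, passing the limit was not always enough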;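 further: 100% uses oxytocin at 75 nM as the full agonist control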
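Dosing: Single dose, 3.0 µM nominal final compound concentration | Material: Human OTR in CHO cells | Technique: Kinetic Fluo-8 calcium fluorescence | Benchmarks: EC15 oxytocin alone as 0%, 75 nM oxytocin as 100% | Probe or stimulus: Oxytocin at about EC15, sub-maximal agonist stimulus | Incubation: Compound 6 min at room temperature before oxytocin, 100 s read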
V1R ag counter: activates human V1a receptor in oxytocin agonist counter-screen. P37288. AID 2797. hit rate 0.25% among 320,000. activation, % at 3 µM. CHO-V1R cells, Fluo-8 calcium fluorescence, agonist mode; 0% DMSO, 100% 3 nM vasopressin;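 active means activation above the mean activation of all tested compounds plus 3 SD, per screening run, cut at about 20% in these data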;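 further: signal is peak over basal fluorescence ratio across a 100 second FLIPR read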
* marks the source's active call; other numbers are inactive results.

Screening COc1c(/C=C2\SC(=Nc3ccccc3Cl)NC2=O)cccc1[N+](=O)[O-] returned CHO parental Ca -7, OX1R antag-1 -14, OX1R antag-2 68*, OXTR agonist -2, OXTR potentiate -11 and V1R ag counter 1.
Screening COc1ccc(CCNC(=O)Cn2nnc(C(=O)Nc3cccc(C)c3C)c2N)cc1OC returned CHO parental Ca -7, OX1R antag-1 -23, OX1R antag-2 23, OXTR agonist 8, OXTR potentiate -9 and V1R ag counter 0.
C=CCn1c(C)cc(C(=O)CSc2nnc(Cc3ccccc3)o2)c1C was read as CHO parental Ca -14, OX1R antag-1 -26, OX1R antag-2 5, OXTR agonist 1, OXTR potentiate -4 and V1R ag counter 2.
Screening COn1c2c(c3c4no[n+]([O-])c4ccc31)CCCC2 returned CHO parental Ca -11, OX1R antag-1 -20, OX1R antag-2 31, OXTR agonist 0, OXTR potentiate 1 and V1R ag counter 1.
Screening CSc1ccc(Cl)c(C(=O)NCCOc2cc(C)ccc2C(C)C)c1 returned CHO parental Ca 53*, OX1R antag-1 46*, OX1R antag-2 27, OXTR agonist 0, OXTR potentiate -13 and V1R ag counter 4.
O=C(C1CCCN1S(=O)(=O)c1cccc2cccnc12)N1CCc2ccccc2C1 (stereo unspecified) was read as CHO parental Ca -16, OX1R antag-1 -13, OX1R antag-2 17, OXTR agonist 3, OXTR potentiate -2 and V1R ag counter 0.
`O=C1Nc2ccc(S(=O)(=O)N3CCCC3C(=O)O)c3cccc1c23` (stereo unspecified) gave CHO parental Ca -9, OX1R antag-1 -10, OX1R antag-2 38*, OXTR agonist 1, OXTR potentiate 0 and V1R ag counter 1.
Screening O=C(NC(=S)NCCC1=CCCCC1)c1ccccc1Br returned CHO parental Ca -12, OX1R antag-1 -10, OX1R antag-2 65*, OXTR agonist -1, OXTR potentiate -12 and V1R ag counter 0.
`COc1ccc(/C=N/Nc2nnc(C)n2N)cc1OC` gave CHO parental Ca -3, OX1R antag-1 11, OX1R antag-2 60, OXTR agonist 1, OXTR potentiate 0 and V1R ag counter 2.
`CCOC(=O)C1CCN(C(=O)c2c(C)oc3c2C(=O)c2ccccc2C3=O)CC1` gave CHO parental Ca -18, OX1R antag-1 -33, OX1R antag-2 70*, OXTR agonist -1, OXTR potentiate -6 and V1R ag counter 0.
`CCN(CC(=O)Nc1ccc(NC(C)=O)cc1)C(=O)c1ccc(NC2CC2)c([N+](=O)[O-])c1` gave CHO parental Ca -14, OX1R antag-1 -34, OX1R antag-2 24, OXTR agonist -1, OXTR potentiate 0 and V1R ag counter 1.
`COc1cccc(NC(=O)CN(C)C(=O)c2cn(-c3ccccc3)nc2-c2cccs2)c1` gave CHO parental Ca 1, OX1R antag-1 9, OX1R antag-2 51*, OXTR agonist 0, OXTR potentiate -7 and V1R ag counter 2.
`COc1cc(Br)cc2cc(C(=O)OC3CCN(C)CC3)c(=O)oc12` gave CHO parental Ca 11, OX1R antag-1 -15, OX1R antag-2 49*, OXTR agonist 0, OXTR potentiate -6 and V1R ag counter -1.
`Cc1cc(C)c(NC(=O)COC(=O)C2=COCCO2)c(Cl)c1` gave CHO parental Ca -4, OX1R antag-1 12, OX1R antag-2 10, OXTR agonist -1, OXTR potentiate -10 and V1R ag counter 0.
COc1cccc(NC(=O)COC(=O)C2CCCCC2)c1 was read as CHO parental Ca -8, OX1R antag-1 7, OX1R antag-2 3, OXTR agonist 0, OXTR potentiate 0 and V1R ag counter 0.
`Cc1ccc(NS(=O)(=O)c2ccc(NC(=O)c3ccc(Br)o3)cc2)c(C)c1` gave CHO parental Ca 36*, OX1R antag-1 39, OX1R antag-2 19, OXTR agonist 7, OXTR potentiate -23 and V1R ag counter 10.
Screening O=C1CCCN1CC(O)CS(=O)(=O)Cc1ccc(Cl)cc1 (stereo unspecified) returned CHO parental Ca -7, OX1R antag-1 -3, OX1R antag-2 2, OXTR agonist -1, OXTR potentiate -1 and V1R ag counter 1.
Cc1ccc(S(=O)(=O)N2[C@@H](c3ccc(Br)cc3)C(C(=O)O)=CC[C@H]2c2ccc(C(C)C)cc2)cc1 was read as CHO parental Ca 75*, OX1R antag-1 54*, OX1R antag-2 20, OXTR agonist 7, OXTR potentiate -8 and V1R ag counter 2.
Screening NC(=O)CSc1nnc(Cc2ccc3c(c2)OCO3)o1 returned CHO parental Ca -7, OX1R antag-1 2, OX1R antag-2 5, OXTR agonist 0, OXTR potentiate -4 and V1R ag counter 0.
Screening COc1ccc(CNC(=O)CSc2nnc3c(Cl)cc(C(F)(F)F)cn23)cc1OC returned CHO parental Ca -11, OX1R antag-1 -23, OX1R antag-2 10, OXTR agonist 1, OXTR potentiate -1 and V1R ag counter 0.
`COc1cc2nc(/C=C/c3ccc(N(C)C)cc3)sc2cc1SC` gave CHO parental Ca 52*, OX1R antag-1 60*, OX1R antag-2 27, OXTR agonist 21*, OXTR potentiate -11 and V1R ag counter 17.
Screening COc1cccc2cc(C(=O)OC3CCN(C)CC3)c(=O)oc12 returned CHO parental Ca -14, OX1R antag-1 -30, OX1R antag-2 40, OXTR agonist 0, OXTR potentiate -6 and V1R ag counter 0.
Screening Clc1nc(Nc2ccc(N3CCOCC3)cc2)c2ccccc2n1 returned CHO parental Ca -9, OX1R antag-1 -4, OX1R antag-2 70*, OXTR agonist 1, OXTR potentiate 2 and V1R ag counter 0.
C=CCC(=O)N1CCCC(CO)(Cc2ccc(F)cc2F)C1 (stereo unspecified) was read as CHO parental Ca -9, OX1R antag-1 -23, OX1R antag-2 10, OXTR agonist 0, OXTR potentiate -7 and V1R ag counter 1.
Screening COc1cc(/C=C(\CCC(=O)O)c2nc3ccccc3s2)ccc1OCC(=O)Nc1c(Cl)cccc1Cl returned CHO parental Ca -17, OX1R antag-1 0, OX1R antag-2 23, OXTR agonist 1, OXTR potentiate -5 and V1R ag counter 1.
For COC(=O)c1cc(C(=O)NNC(=O)c2ccc3c(c2)OCO3)cc([N+](=O)[O-])c1 the results were CHO parental Ca -11, OX1R antag-1 -22, OX1R antag-2 54*, OXTR agonist 0, OXTR potentiate -7 and V1R ag counter 0.
For Cc1ccc(C(=O)NNC(=O)c2cccc(C)c2)cc1 the results were CHO parental Ca 5, OX1R antag-1 -5, OX1R antag-2 9, OXTR agonist 0, OXTR potentiate -2 and V1R ag counter 1.
For O=C(Nc1ccccc1)c1snc2c(=O)[nH]cnc12 the results were CHO parental Ca -16, OX1R antag-1 -25, OX1R antag-2 74*, OXTR agonist 2, OXTR potentiate -4 and V1R ag counter 3.

Bioassay records from PubChem.
